How the values were obtained:
[1] = Oral bioavailability in rat at 5 mg/kg; conditions: in vivo
[2] = biological target: T1, Dual specificity protein kinase TTK (Homo sapiens, UniProt P33981); experiment: Inhibition of Kinase Tracer 236 binding to recombinant human full-length GST-tagged TTk expressed in baculovirus expression system measured after 1 hr by LanthaScreen Eu--kinase binding assay
T1 sequence (P33981 whole entry): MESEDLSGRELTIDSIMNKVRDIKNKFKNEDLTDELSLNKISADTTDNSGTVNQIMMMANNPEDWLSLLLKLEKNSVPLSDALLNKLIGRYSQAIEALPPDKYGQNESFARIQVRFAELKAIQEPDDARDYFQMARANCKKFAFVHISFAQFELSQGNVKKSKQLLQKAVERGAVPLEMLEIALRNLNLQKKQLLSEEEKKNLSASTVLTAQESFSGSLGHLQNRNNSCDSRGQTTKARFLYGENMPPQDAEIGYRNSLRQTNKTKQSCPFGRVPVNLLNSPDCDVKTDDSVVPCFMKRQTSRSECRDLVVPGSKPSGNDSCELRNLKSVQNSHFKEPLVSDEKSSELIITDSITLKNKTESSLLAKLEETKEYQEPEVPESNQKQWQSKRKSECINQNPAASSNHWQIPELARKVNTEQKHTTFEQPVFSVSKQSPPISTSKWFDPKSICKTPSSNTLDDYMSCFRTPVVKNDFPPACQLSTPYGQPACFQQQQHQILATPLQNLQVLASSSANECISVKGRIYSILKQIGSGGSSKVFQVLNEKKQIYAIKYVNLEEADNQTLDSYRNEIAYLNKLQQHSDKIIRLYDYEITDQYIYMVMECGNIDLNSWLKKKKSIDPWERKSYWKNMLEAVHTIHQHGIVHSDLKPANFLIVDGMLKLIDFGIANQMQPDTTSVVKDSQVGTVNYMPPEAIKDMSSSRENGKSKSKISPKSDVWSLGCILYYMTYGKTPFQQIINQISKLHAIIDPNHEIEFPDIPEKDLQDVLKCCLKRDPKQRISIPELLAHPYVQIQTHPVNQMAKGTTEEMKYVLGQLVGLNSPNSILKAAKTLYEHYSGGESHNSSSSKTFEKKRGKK

CAL-51 [3] = experiment: Antiproliferative activity against human CAL51 cells assessed as reduction in cell viability after 3 days by CellTiter-Glo reagent-based luminescent assay; type: functional; conditions: CAL-51, 72 h
[4] = AUC in rat at 10 mg/kg, po; type: ADME, organism-based; conditions: in vivo
Procedure, shortened: (§1)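 Rat oral PK at 10 mg/kg. Compound is given as a solution in CMCT (0.5% CMC/0.25% tween-80) or formulated in 5% TPGS, 10% captisol, 50 mM citrate buffer. Cmax and AUC are recorded.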

[5] = biological target: T1, Dual specificity protein kinase TTK; experiment: Inhibition of TTK autophosphorylation in human CAL51 cells by radioimmuno-precipitation assay; type: cell-based
[6] = Cmax in CB17 SCID mouse at 30 mg/kg, po; type: ADME, organism-based; parameters: dose 30 mg/kg, route oral; conditions: in vivo
Procedure, shortened: (§2)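 Oral PK in SCID mice at 30 mg/kg. Compound is formulated either in CMCT (0.5% CMC/0.25% tween-80) or in 5% TPGS, 10% captisol, 50 mM citrate buffer, depending on compound. Cmax and AUC are measured.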

[7] = Metabolic stability in human liver S9 fraction assessed as parent compound remaining after 60 mins; type: ADME, subcellular; conditions: read-out: Stability
[8] = Cmax in rat at 10 mg/kg, po; type: ADME, organism-based; parameters: dose 10 mg/kg, route oral; conditions: in vivo
Procedure, shortened: as §1

[9] = AUC in CB17 SCID mouse at 30 mg/kg, po; type: ADME, organism-based; conditions: in vivo
Procedure, shortened: as §2

CAL-51 [10] = experiment: Antitumor activity against human CAL51 cells xenografted in CB17 SCID mouse assessed as tumor growth inhibition at 5 mg/kg, iv q4d and measured twice per week up to 31 days by caliper method relative to control; type: functional; conditions: CAL-51, iv, 744 h, read-out: TGI
[11] = Toxicity in CB17 SCID mouse xenografted with human CAL51 cells assessed as body weight loss at 5 mg/kg, iv q4d and measured up to 31 days relative to control; type: organism-based; conditions: in vivo, 744 h

| SMILES | IC50 [2] [nM] | IC50 (CAL-51 [3]) [nM] | AUC [4] [µM·h] | further results |
| --- | --- | --- | --- | --- |
| CNC(=O)c1ccc(Nc2nc(OC3CCCC3)c3c(-c4ccc5nc(C)oc5c4)c[nH]c3n2)c(OC)c1 |  |  |  | bioavailability [1]: 0.9% |
| COc1cc(C(=O)N(C)C)ccc1Nc1nc(OC2CCCC2)c2cc[nH]c2n1 | 1.3 | 497 |  |  |
| CCOc1cc(C(=O)N(C)C)ccc1Nc1nc(O[C@H]2CC[C@@](C)(O)CC2)c2cc[nH]c2n1 |  | 26 |  |  |
| COc1cc(N2CCC(C)(O)CC2)ccc1Nc1nc(O[C@H]2CCOC(C)(C)C2)c2cc[nH]c2n1 |  | 71 | 11 |  |
| COc1cc(N2CCN(C3COC3)CC2)ccc1Nc1nc(O[C@H]2CCOC(C)(C)C2)c2cc[nH]c2n1 | 2.5 | 84 | 24 | IC50 [5]: 44 nM; Cmax [6]: 11.8 µM; remaining at 1 h [7]: 85%; Cmax [8]: 4.43 µM; AUC [9]: 35.3 µM·h |
| COc1cc(N2CCN(C(=O)CO)CC2)ccc1Nc1nc(O[C@H]2CCOC(C)(C)C2)c2cc[nH]c2n1 | 1.3 | 37 | 9.5 to 9.52 | IC50 [5]: 16 nM; Cmax [6]: 9.86 µM; remaining at 1 h [7]: 79%; Cmax [8]: 2.53 µM; AUC [9]: 17.6 µM·h |
| COc1cc(C(=O)N(C)C)ccc1Nc1nc(O[C@H]2CCOC(C)(C)C2)c2cc[nH]c2n1 | 1 | 131 | 30 |  |
| COc1cc(C(=O)N(C)C)ccc1Nc1nc(O[C@H]2CC[C@](C)(O)CC2)c2cc[nH]c2n1 | 0.6 | 69 |  |  |
| COc1cc(N2CCOCC2)ccc1Nc1nc(O[C@H]2CCOC(C)(C)C2)c2cc[nH]c2n1 |  | 53 | 14.7 |  |
| COc1cc(C(=O)N(C)C)ccc1Nc1nc(OC2CCOCC2)c2cc[nH]c2n1 | 1 | 198 |  |  |
| CN(C)C(=O)c1ccc(Nc2nc(O[C@H]3CC[C@@](C)(O)CC3)c3cc[nH]c3n2)c(OCC(F)(F)F)c1 |  | 15 | 16.1 |  |
| COc1cc(C(=O)N(C)C)ccc1Nc1nc(O[C@H]2CC[C@@](C)(O)CC2)c2cc[nH]c2n1 | 0.7 | 44 | 21.8 |  |
| C[C@@H](Oc1cc(C(=O)N(C)C)ccc1Nc1nc(O[C@H]2CC[C@@](C)(O)CC2)c2cc[nH]c2n1)C(F)(F)F |  | 24 | 30 |  |
| COc1cc(C(=O)N(C)C)ccc1Nc1nc(OC2CCCCC2)c2cc[nH]c2n1 | 1.3 | 190 |  |  |
| CC(=O)O[C@@]12CO[C@@H]1C[C@H](O)[C@@]1(C)C(=O)[C@H](O)C3=C(C)[C@@H](OC(=O)[C@H](O)[C@@H](NC(=O)OC(C)(C)C)c4ccccc4)C[C@@](O)([C@@H](OC(=O)c4ccccc4)[C@H]21)C3(C)C [DOCETAXEL ANHYDROUS] |  |  |  | inhibition in vivo at 5 mg/kg (CAL-51 [10]): 61%; Activity [11]: 20% |
| COc1cc(C(=O)N(C)C)ccc1Nc1nc(OC2COC2)c2cc[nH]c2n1 | 7.2 | 1960 |  |  |
| COc1cc(C(=O)N(C)C)ccc1Nc1nc(OC(C)C)c2cc[nH]c2n1 | 3.2 | 1260 |  |  |
| COc1cc(C(=O)N2CCOCC2)ccc1Nc1nc(O[C@H]2CCOC(C)(C)C2)c2cc[nH]c2n1 |  | 406 |  |  |

From ChEMBL document CHEMBL4346709, “Design and Optimization Leading to an Orally Active TTK Protein Kinase Inhibitor with Robust Single Agent Efficacy” (J Med Chem, 2019)
